Screening results from PubChem BioAssay.
The list is not random: actives were taken first. Their share in the collection is about 2.3%.
Env fusion inh = HIV envelope-mediated fusion inhibition. actives 1.1% (n = 360,000). inhibition, % at 12.3 µM. HeLa-JRFL Env/CEM21 cell fusion, luciferase;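 active = mean replicate inhibition score of at least 50 and every replicate individually at or above 50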;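 also: 0% = plate neutral controls and 100% = maraviroc near 300 nM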
PfHsp90 set2 = reduces growth (ATP signal) of yeast expressing P. falciparum Hsp90; S. cerevisiae expressing PfHsp90, BacTiter-Glo ATP, 48 h; yeast lacking PDR1 and PDR3 efflux regulators; inhibition, % at 9.4 µM; AID 504621; actives 0.32% (n = 310,000);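 active = every replicate shows inhibition above about 80%, whatever the replicate mean, limit read from the data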;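 also: 0% = DMSO neutral controls and 100% = 20 µM radicicol positive controls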
Glyco luc inh = N-linked glycosylation inhibition. D54 ERlucT glycosylation luciferase reporter, 24 h; percent of 100 nM tunicamycin response. reporter increase, % at 12.5 µM. actives 0.23% (n = 360,000);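 active = mean luciferase reporter signal, scaled so untreated is 0 and the glycosylation-blocking control 100, at or above a set limit in every replicate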;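 also: luciferase carries N-glycosylation sites so blocking glycosylation raises the light; 0% = median of neutral control wells and 100% = median of 100 nM tunicamycin wells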
Rtt109 HAT inh = blocks Candida albicans Rtt109/Vps75 acetyltransferase activity; AID 540336; actives 0.16% (n = 330,000); purified Rtt109/Vps75, ThioGlo CoA-SH fluorescence, 4 h; Q5AAJ8; inhibition, % at 34.9 µM;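 active = inhibition of at least 50% in every replicate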
PAX8 inh HTS = lowers PAX8-driven luciferase in RMG-I cells; RMG-I TPO-luciferase reporter, SteadyGlo, 24 h; inhibition, % at 12.6 µM; actives 1.2% (n = 360,000);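 active = mean replicate inhibition at least 60% with every replicate also reaching 60%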;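 also: luciferase light reporting Pax8 driven TPO promoter activity; plate controls were median of neutral control wells for no effect and mitoxantrone controls for full effect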
Arrestin-AP2 inh = blocks beta-arrestin peptide binding to AP2 adaptin. FITC-arrestin peptide / GST-AP2 beads, flow cytometry; AP2 beta2 appendage carries R879A mutation. AID 504490. inhibition, % at 10 µM. actives 0.31% (n = 340,000);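 active = inhibition above a set limit, near 3 SD of compounds lacking own fluorescence, cut at about 54% in these data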;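 also: plate controls were DMSO wells for no effect and 5 µM unlabelled arrestin peptide for full effect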
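System: GST-AP2 R879A bound to glutathione beads, E. coli-expressed. Also added: 50 nM FITC-arrestin peptide. Schedule: compound with beads 12 min RT, then probe 1 h RT. Signal: bead flow cytometry, FITC channel. Read-out basis: percent response.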
Arr AP2 CP1 = human beta-arrestin and AP2 interaction inhibition, cherry pick. shares compounds with Arrestin-AP2 inh. GST-AP2 beads, FITC arrestin peptide binding, flow cytometry; GST-fused beta2-adaptin appendage, R879A mutant. inhibition, % at 10 µM. actives 2% (n = 1,300). AID 504908;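 active = inhibition above a set limit, roughly 3 SD of non-fluorescent compound noise, cut at about 38% in these data; inactive = inhibition at or below that limit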;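 also: loss of bead fluorescence from 50 nM FITC arrestin peptide bound to appendage; 0% = negative control wells and 100% = excess unlabelled arrestin peptide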
GST GSH counter = disrupts GST binding to glutathione beads, arrestin-AP2 artifact. shares compounds with Arrestin-AP2 inh. GST-fluorescein binding to GSH beads, fluorescence, counter-screen. inhibition, % at 10 µM. actives 2% (n = 1,300);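 active = inhibition above 50%, about 3 SD of the inhibition seen with non-fluorescent compounds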;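 also: fluorescein maleimide labelled GST captured on 4 micron glutathione beads; higher means more loss of bead fluorescence from quenching or blocked binding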
* hit, by the source's call; ? = inconclusive; / = not tested or not shown; [ ] = dose if it differs, or a comment.

SMILES	Env fusion inh	PfHsp90 set2	Glyco luc inh	Rtt109 HAT inh	PAX8 inh HTS	Arrestin-AP2 inh	Arr AP2 CP1	GST GSH counter
COc1ccc(C2/C=C\CN(C(=O)C3CC3)[C@H](Cc3ccccc3)C(=O)N2Cc2ccc(F)cc2)cc1 (stereo partly drawn)	/	-2	-4	-1	/	-4	/	/
CC(C)CCSc1nc2[nH]ncc2c(=O)[nH]1	-20	-38	2	/	2	59*	5	6
C[C@H](CO)N1C[C@H](C)[C@@H](CN(C)S(=O)(=O)c2cn(C)cn2)Oc2ccc(NC(=O)Cc3ccccc3)cc2CC1=O	7[16.7 µM]	/	/	/	17	/	/	/
CC(C)CCN1CCN(Cc2ccc(C#CC(C)(C)O)s2)CC1CCO (stereo not drawn)	12	-2	-3	-5	7	62*	23	-6
Cc1cc(Cl)ccc1NC(=O)CCC(=O)N/N=C/c1cc([N+](=O)[O-])ccc1O	28	4	1	-25	19	105*	-1	3
C[C@@H](NC(=O)C[C@H]1CC[C@H](NC(=O)C2CC2)[C@@H](CO)O1)c1ccccc1	2[16.7 µM]	/	/	/	-2	/	/	/
C/C=C/c1ccc([C@H]2[C@@H](CO)N(C(=O)CC3CC3)C23CN(S(C)(=O)=O)C3)cc1	/	/	/	/	-9	/	/	/
CCCC(=O)Nc1ccc2c(c1)OC[C@@H](C)N(Cc1nccs1)C[C@@H](C)[C@H](OC)CN(C)C2=O	/	/	/	/	-1	/	/	/
CCOC(=O)C1(Cc2cccc(Cl)c2)CCCN(C(=O)c2cn[nH]c2)C1 (stereo not drawn)	12	3	1	22	5	67*	4	-8
C=CCn1c(-c2ccc(OC)cc2)nc2ccccc21	/	-3	-1	4	/	98*	-12	2
CCOc1ccc(S(=O)(=O)NCCC(=O)N(CC)CC(=O)Nc2c(F)cccc2F)cc1	5	15	3	1	3	-2	/	/
Cc1c(C(=O)Nc2nc(-c3ccccn3)cs2)oc2ccccc12	/	?	-6	4	/	9	/	/
Cc1noc(C)c1NC(=O)N(C)C[C@H]1OCCCC[C@H](C)Oc2ccc(NC(=O)NC3CCCCC3)cc2C(=O)N([C@@H](C)CO)C[C@@H]1C	-16[16.7 µM]	/	/	/	-2	/	/	/
COC(=O)[C@]12CCCCC=C1N(Cc1ccco1)C(=O)[C@H](CC(=O)N1CCSCC1)C2	8	/	/	/	17	/	/	/
O=C(Nc1ccccc1SC(=O)c1ccccc1)c1ccccc1	-47	/	-1	/	-68	/	/	/
O=C(c1ccnc(Cl)c1)N1CCCC(N2CCN(c3ccccc3F)CC2)C1 (stereo not drawn)	-11	3	0	22	6	63*	2	-3
COc1ccc(NC(=O)CC(C)=O)c(OC)c1	2	9	1	-1	-7	-1	6	-3
C[C@@H]1CCCCO[C@H](CN(C)Cc2ccc3c(c2)OCO3)[C@H](C)CN([C@@H](C)CO)C(=O)c2cc(NS(=O)(=O)c3ccccc3)ccc2O1	-18[16.7 µM]	/	/	/	5	/	/	/
CC(=O)N1CC2(C1)[C@H](c1ccccc1)[C@@H](CO)N2Cc1cccc(Cl)c1	/	/	/	/	-11	/	/	/
CN1CCCCCC1=Nc1ccc([N+](=O)[O-])cc1	10	5	-1	5	1	16	/	/
C[C@@H]1CCCCO[C@@H](CN(C)S(C)(=O)=O)[C@@H](C)CN([C@H](C)CO)C(=O)c2cc(NC(=O)Nc3ccc4c(c3)OCO4)ccc2O1	0[16.7 µM]	/	/	/	/	/	/	/
CCS(=O)(=O)Nc1ccc(-c2cc(-c3ccccc3)c3cc(C)ccc3n2)cc1	4	69	-3	-1	10	0	/	/
Cc1occc1C(=O)N/N=C/C1=C(N2CCOCC2)C(=C\c2ccc(Cl)cc2Cl)/CC1	9	-10	0	9	-12	98*	3	2
CCCCCCc1ccc(OC(=O)c2ccncc2)cc1	13	2	0	8	12	3	/	/
O=C(N/N=C/c1cccnc1)c1ccccc1OCc1ccc(Br)cc1	16	-8	3	-2	19	-2	/	/
SMILES	Env fusion inh	PfHsp90 set2	Glyco luc inh	Rtt109 HAT inh	PAX8 inh HTS	Arrestin-AP2 inh	Arr AP2 CP1	GST GSH counter
CCOC(=O)C1CCN(c2cc3c(cc2NC(=O)c2ccccc2Br)n(C)c(=O)n3C)CC1	-3	13	2	5	-25	34	8	-2
CCNc1nc(NCC)n2c(SCC(=O)Nc3cccc(F)c3)nnc2n1	-5	-27	-3	-2	3	-10	/	/
COc1ccc(-c2cn(CC[C@@H]3CC[C@H](NS(=O)(=O)c4ccccc4C)[C@@H](CO)O3)nn2)cc1	4[16.7 µM]	/	/	/	4	/	/	/
CO[C@@H]1CN(C)C(=O)c2ccc(NC(C)=O)cc2OC[C@H](C)N(C(=O)CC2CC2)C[C@@H]1C	-4[16.7 µM]	/	/	/	-1	/	/	/
CCCSc1ccc([C@@H]2[C@@H]3C(=O)N(C)C(=O)[C@@H]3[C@]3(C(=O)OC)CCCN23)cc1OC	/	3	1	-4	/	60*	-5	-7
COc1ccccc1C(=O)Nc1nnc(S(=O)(=O)N2CCCCC2)s1	-8	-6	3	-13	-18	64*	6	-18
O=c1[nH]n(Cc2ccccc2)c2ccccc12	9	-2	1	3	-18	59*	1	-1
O=C(Nc1ccc2oc(-c3ccncc3)nc2c1)c1ccc2c(c1)OCO2	10	-22	-1	6	6	2	/	/
Cc1onc(-c2ccccc2)c1C(=O)NNC(=S)NC(=O)c1ccc(Br)cc1	/	-16	5	3	23	-9	/	/
CC(=O)N/N=C\c1cccc(OC/C=C/c2ccccc2)c1	-8	8	-7	?	-17	58*	-16	0
O=C(CCN1CCCCC1)N[C@@H]1CC[C@H](CCn2cc(-c3ccccc3)nn2)O[C@@H]1CO	-8[16.7 µM]	/	/	/	-9	/	/	/
COc1ccc(NC2c3ccccc3C(=O)N2Cc2ccco2)cc1OC (stereo not drawn)	/	22	-1	4	/	0	/	/
CNC[C@H]1Oc2ncc(C#CC3CCCCC3)cc2C(=O)N([C@@H](C)CO)C[C@H]1C	-7[16.7 µM]	/	/	/	0	/	/	/
COc1ccc(CCNCCC(c2ccccc2)c2ccccc2)cc1OC	-19	/	2	/	4	/	/	/
COc1cc(NCCCCCCCN)c2ncccc2c1	/	16	-2	7	/	34	/	/
